Test results taken from ChEMBL document CHEMBL1146375, “Synthetic studies on novel benzimidazolopeptides with antimicrobial, cytotoxic and anthelmintic potential” (2007).
In brackets after ≈: the same amount, converted by molar mass.

Test system: Bacillus subtilis
Assay: Antibacterial activity against Bacillus subtilis NCIM 2063 after 18 hrs by disc diffusion method
Format: functional
Conditions: not given
Summary of the method: (§1)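 Modified Kirby-Bauer disc diffusion. Plates inoculated with spore suspension (about 6 × 10⁴ spores mL^-1). Sterile 6 mm paper discs carried test samples at 10 mg mL^-1; ciprofloxacin disc as reference, DMF disc as negative control. Plates held 18 h at 37 °C. Inhibition zone diameters (mm) averaged over triplicate sets.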

Row | SMILES | inhibition zone (IZ) [mm]
1 | CC(C)[C@H](NC(=O)c1cc(-c2nc3ccc([N+](=O)[O-])cc3[nH]2)ccc1O)C(=O)N[C@@H](Cc1ccccc1)C(=O)N[C@@H](Cc1cnc[nH]1)C(=O)O | 13

Test system: Trichophyton benhamiae
Assay: Antifungal activity against Trichophyton mentagrophytes MUCC 665 after 48 hrs by tube dilution method
Format: functional, Arthroderma benhamiae
Conditions: not given
Summary of the method: (§2)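 Tube dilution MIC as for bacteria (seven concentrations, 200–3.1 […]), with DMSO in place of DMF. Tubes inoculated with fungal culture and incubated 48 h at 37 °C. MIC read from presence or absence of growth.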

Row | SMILES | MIC [µg/mL]
2 | CC(C)[C@H](NC(=O)c1cc(-c2nc3ccc([N+](=O)[O-])cc3[nH]2)ccc1O)C(=O)N[C@@H](Cc1ccccc1)C(=O)N[C@@H](Cc1cnc[nH]1)C(=O)O | 6 (≈ 8.79 µM)

Test system: Candida albicans
Assay: Antifungal activity against Candida albicans MUCC 29 after 48 hrs by tube dilution method
Format: functional
Conditions: not given
Summary of the method: as §2

Row | SMILES | MIC [µg/mL]
3 | CC(C)[C@H](NC(=O)c1cc(-c2nc3ccc([N+](=O)[O-])cc3[nH]2)ccc1O)C(=O)N[C@@H](Cc1ccccc1)C(=O)N[C@@H](Cc1cnc[nH]1)C(=O)O | 6 (≈ 8.79 µM)

Test system: not listed separately
Assay: Growth inhibition of DLA cells at 125 ug/mL after 3 hrs
Format: functional
Conditions: Mus musculus
Summary of the method: (§3)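 DLA and EAC cells passaged intraperitoneally in albino mice, harvested after 15–20 days and adjusted to 1 × 10⁶ cells/mL. Dilutions in Dulbecco's medium (500–31.25, some down to 3.91 µg/mL; 5-FU reference) mixed 1:1 with cells and held 3 h at 37 °C. Trypan blue exclusion gave % growth inhibition; CTC50 by graphical extrapolation.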

Row | SMILES | inhibition at 125 µg/mL [%]
4 | CC(C)[C@H](NC(=O)c1cc(-c2nc3ccc([N+](=O)[O-])cc3[nH]2)ccc1O)C(=O)N[C@@H](Cc1ccccc1)C(=O)N[C@@H](Cc1cnc[nH]1)C(=O)O | 26.3

Test system: not listed separately
Assay: Growth inhibition of EAC cells after 3 hrs
Format: functional
Conditions: Mus musculus, Ehrlich
Summary of the method: as §3

Row | SMILES | CC50 [µM]
5 | CC(C)[C@H](NC(=O)c1cc(-c2nc3ccc([N+](=O)[O-])cc3[nH]2)ccc1O)C(=O)N[C@@H](Cc1ccccc1)C(=O)N[C@@H](Cc1cnc[nH]1)C(=O)O | > 718

Test system: not listed separately
Assay: Growth inhibition of EAC cells at 62.5 ug/mL after 3 hrs
Format: functional
Conditions: Mus musculus, Ehrlich
Summary of the method: as §3

Row | SMILES | inhibition at 62.5 µg/mL [%]
6 | CC(C)[C@H](NC(=O)c1cc(-c2nc3ccc([N+](=O)[O-])cc3[nH]2)ccc1O)C(=O)N[C@@H](Cc1ccccc1)C(=O)N[C@@H](Cc1cnc[nH]1)C(=O)O | 3.57

Test system: Microsporum audouinii
Assay: Antifungal activity against Microsporum audouinii MUCC 545 after 48 hrs by tube dilution method
Format: functional
Conditions: not given
Summary of the method: as §2

Row | SMILES | MIC [µg/mL]
7 | CC(C)[C@H](NC(=O)c1cc(-c2nc3ccc([N+](=O)[O-])cc3[nH]2)ccc1O)C(=O)N[C@@H](Cc1ccccc1)C(=O)N[C@@H](Cc1cnc[nH]1)C(=O)O | 12.5 (≈ 18.3 µM)

Test system: Pontoscolex corethrurus
Assay: Anthelmintic activity against Pontoscolex corethrurus ICARBC 408 assessed as mean paralyzing time
Format: functional
Conditions: not given
Summary of the method: (§4)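 Earthworms exposed to test suspensions at 2 mg mL^-1 (0.2% w/v), made by triturating compound with Tween 80 (0.5%) and distilled water, then mechanically stirred 30 min. Mebendazole suspension prepared alike as reference. Paralysis and death times recorded; death confirmed by no movement in 50 °C water. Means from triplicate sets.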

Row | SMILES | Time [min]
8 | CC(C)[C@H](NC(=O)c1cc(-c2nc3ccc([N+](=O)[O-])cc3[nH]2)ccc1O)C(=O)N[C@@H](Cc1ccccc1)C(=O)N[C@@H](Cc1cnc[nH]1)C(=O)O | 11.87

Test system: not listed separately
Assay: Growth inhibition of EAC cells at 500 ug/mL after 3 hrs
Format: functional
Conditions: Mus musculus, Ehrlich
Summary of the method: as §3

Row | SMILES | inhibition at 500 µg/mL [%]
9 | CC(C)[C@H](NC(=O)c1cc(-c2nc3ccc([N+](=O)[O-])cc3[nH]2)ccc1O)C(=O)N[C@@H](Cc1ccccc1)C(=O)N[C@@H](Cc1cnc[nH]1)C(=O)O | 10.7

Test system: not listed separately
Assay: Anthelmintic activity against Megascoplex konkanensis ICARBC 211 assessed as mean paralyzing time
Format: functional
Conditions: not given
Summary of the method: as §4

Row | SMILES | TIME [h]
10 | CC(C)[C@H](NC(=O)c1cc(-c2nc3ccc([N+](=O)[O-])cc3[nH]2)ccc1O)C(=O)N[C@@H](Cc1ccccc1)C(=O)N[C@@H](Cc1cnc[nH]1)C(=O)O | 0.174

Test system: Pseudomonas aeruginosa
Assay: Antibacterial activity against Pseudomonas aeruginosa NCIM 2034 after 18 hrs by disc diffusion method
Format: functional
Conditions: not given
Summary of the method: as §1

Row | SMILES | inhibition zone (IZ) [mm]
11 | CC(C)[C@H](NC(=O)c1cc(-c2nc3ccc([N+](=O)[O-])cc3[nH]2)ccc1O)C(=O)N[C@@H](Cc1ccccc1)C(=O)N[C@@H](Cc1cnc[nH]1)C(=O)O | 24

Test system: Eudrilus
Assay: Anthelmintic activity against Eudrilus sp. assessed as mean paralyzing time
Format: functional
Conditions: not given
Summary of the method: as §4

Row | SMILES | Time [min]
12 | CC(C)[C@H](NC(=O)c1cc(-c2nc3ccc([N+](=O)[O-])cc3[nH]2)ccc1O)C(=O)N[C@@H](Cc1ccccc1)C(=O)N[C@@H](Cc1cnc[nH]1)C(=O)O | 11.55

Test system: Candida albicans
Assay: Antifungal activity against Candida albicans MUCC 29 after 48 hrs by disc diffusion method
Format: functional
Conditions: not given
Summary of the method: (§5)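 Agar well diffusion on plates inoculated with spore suspension in normal saline from cultures on Sabouraud's broth. Wells punched and loaded with test samples or griseofulvin at 10 mg mL^-1, with DMSO as negative control. Incubated 48 h at 37 °C.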

Row | SMILES | inhibition zone (IZ) [mm]
13 | CC(C)[C@H](NC(=O)c1cc(-c2nc3ccc([N+](=O)[O-])cc3[nH]2)ccc1O)C(=O)N[C@@H](Cc1ccccc1)C(=O)N[C@@H](Cc1cnc[nH]1)C(=O)O | 19

Test system: not listed separately
Assay: Growth inhibition of EAC cells at 250 ug/mL after 3 hrs
Format: functional
Conditions: Mus musculus, Ehrlich
Summary of the method: as §3

Row | SMILES | inhibition at 250 µg/mL [%]
14 | CC(C)[C@H](NC(=O)c1cc(-c2nc3ccc([N+](=O)[O-])cc3[nH]2)ccc1O)C(=O)N[C@@H](Cc1ccccc1)C(=O)N[C@@H](Cc1cnc[nH]1)C(=O)O | 7.14

Test system: not listed separately
Assay: Growth inhibition of DLA cells at 62.5 ug/mL after 3 hrs
Format: functional
Conditions: Mus musculus
Summary of the method: as §3

Row | SMILES | inhibition at 62.5 µg/mL [%]
15 | CC(C)[C@H](NC(=O)c1cc(-c2nc3ccc([N+](=O)[O-])cc3[nH]2)ccc1O)C(=O)N[C@@H](Cc1ccccc1)C(=O)N[C@@H](Cc1cnc[nH]1)C(=O)O | 21

Test system: Trichophyton benhamiae
Assay: Antifungal activity against Trichophyton mentagrophytes MUCC 665 after 48 hrs by disc diffusion method
Format: functional, Arthroderma benhamiae
Conditions: not given
Summary of the method: as §5

Row | SMILES | inhibition zone (IZ) [mm]
16 | CC(C)[C@H](NC(=O)c1cc(-c2nc3ccc([N+](=O)[O-])cc3[nH]2)ccc1O)C(=O)N[C@@H](Cc1ccccc1)C(=O)N[C@@H](Cc1cnc[nH]1)C(=O)O | 13
